What was measured:
Kallikrein-5 [1] = target: T1, Kallikrein-5 (Homo sapiens, UniProt Q9Y337); test: Inhibition of human recombinant 6His-Q-FLAG-tagged KLK5 expressed in baculovirus infected Sf9 insect cells using (Tos-Gly-Pro-Arg)2[R110].2TFA as substrate measured at 30 secs interval for 5 mins by FLINT assay
T1 sequence (Q9Y337 whole entry): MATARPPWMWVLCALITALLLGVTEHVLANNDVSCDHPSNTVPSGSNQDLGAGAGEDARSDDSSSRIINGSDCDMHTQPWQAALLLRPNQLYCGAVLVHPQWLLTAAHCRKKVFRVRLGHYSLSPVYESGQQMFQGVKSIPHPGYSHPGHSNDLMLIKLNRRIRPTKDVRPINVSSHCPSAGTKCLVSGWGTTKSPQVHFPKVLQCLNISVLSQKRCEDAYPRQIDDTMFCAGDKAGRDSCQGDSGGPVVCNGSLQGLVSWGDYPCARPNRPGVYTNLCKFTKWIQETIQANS
Outline: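 Standard KLK5 assay format. Its theoretical tight-binding limit corresponds to pIC50 8.4.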

Kallikrein-1 [2] = target: T2, Kallikrein-1 (Homo sapiens, UniProt P06870); test: Inhibition of human recombinant N-terminal His-tagged and enterokinase cleavage site-fused KLK1 (19 to 262 residues) expressed in baculovirus infected Sf9 insect cells using R110 labelled GSK3162232A as substrate measured at 30 secs interval for 5 mins by FLINT assay
[3] = Dissociation constant, borocycle pKa of the compound; assay type: physicochemical
Kallikrein-1 [4] = target: T2, Kallikrein-1; test: Inhibition of human recombinant N-terminal His-tagged and enterokinase cleavage site-fused KLK1 (19 to 262 residues) expressed in baculovirus infected Sf9 insect cells at 10 uM using R110 labelled GSK3162232A as substrate measured at 30 secs interval for 5 mins by FLINT assay relative to control
Coagulation factor X = Coagulation factor X (Homo sapiens, UniProt P00742); test: Inhibition of recombinant human C-terminal 10-His-tagged factor Xa (L24 to K488 residues) expressed in baculovirus infected Sf21 insect cells using Mca-RPKPVE-Nval-WRK(Dnp)-NH2 as substrate incubated for 40 mins by FLINT assay
Plasma kallikrein = Plasma kallikrein (Homo sapiens, UniProt P03952); test: Inhibition of human C-terminal 6-His-tagged KLKB1 (G20-A638 residues) expressed in mouse NS0 cells using PFR-AMC as substrate incubated for 40 mins by FLINT assay
Kallikrein-7 = Kallikrein-7 (Homo sapiens, UniProt P49862); test: Inhibition of recombinant human C-terminal 10-His-tagged KLK7 (Glu23 to His252 residues) expressed in mouse NS0 cells using 5-FAM-E-A-L-Y-L-V-S-G-C(5-TAMRA) as substrate incubated for 40 mins by FLINT assay
Kallikrein-8 = target: T3, Kallikrein-8 (Homo sapiens, UniProt O60259); test: Inhibition of recombinant human C-terminal 10-His-tagged KLK8 (Gln29 to Gly260 residues) expressed in mouse NS0 cells using BOC-VPR-AMC as substrate incubated for 40 mins by FLINT assay
T3 sequence (O60259 whole entry): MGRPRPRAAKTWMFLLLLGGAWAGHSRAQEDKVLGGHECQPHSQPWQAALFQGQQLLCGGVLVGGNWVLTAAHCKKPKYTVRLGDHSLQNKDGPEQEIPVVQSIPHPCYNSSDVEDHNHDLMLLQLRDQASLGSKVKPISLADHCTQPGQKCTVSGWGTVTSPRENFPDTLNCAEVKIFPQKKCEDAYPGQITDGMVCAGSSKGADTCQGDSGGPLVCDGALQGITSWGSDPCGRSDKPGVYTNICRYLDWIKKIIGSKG

Kallikrein-14 = target: T4, Kallikrein-14 (Homo sapiens, UniProt Q9P0G3); test: Inhibition of recombinant human C-terminal 10-His-tagged KLK14 (Q19 to M248 residues) expressed in mouse NS0 cells using BOC-VPR-AMC as substrate incubated for 40 mins by FLINT assay
T4 sequence (Q9P0G3 whole entry): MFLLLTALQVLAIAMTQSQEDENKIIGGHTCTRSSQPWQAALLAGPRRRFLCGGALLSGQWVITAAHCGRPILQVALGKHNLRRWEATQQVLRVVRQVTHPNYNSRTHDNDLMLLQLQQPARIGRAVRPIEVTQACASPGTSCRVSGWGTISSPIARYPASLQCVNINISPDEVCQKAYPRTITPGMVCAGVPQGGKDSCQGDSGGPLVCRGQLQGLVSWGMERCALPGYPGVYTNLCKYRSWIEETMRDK

[5] = target: T5, Suppressor of tumorigenicity 14 protein (Homo sapiens, UniProt Q9Y5Y6); test: Inhibition of recombinant human N-terminal Met and 6-His-tagged matriptase (G596 to V855 residues) expressed in Escherichia coli using Boc-QAR-AMC as substrate incubated for 40 mins by FLINT assay
T5 sequence (Q9Y5Y6 whole entry): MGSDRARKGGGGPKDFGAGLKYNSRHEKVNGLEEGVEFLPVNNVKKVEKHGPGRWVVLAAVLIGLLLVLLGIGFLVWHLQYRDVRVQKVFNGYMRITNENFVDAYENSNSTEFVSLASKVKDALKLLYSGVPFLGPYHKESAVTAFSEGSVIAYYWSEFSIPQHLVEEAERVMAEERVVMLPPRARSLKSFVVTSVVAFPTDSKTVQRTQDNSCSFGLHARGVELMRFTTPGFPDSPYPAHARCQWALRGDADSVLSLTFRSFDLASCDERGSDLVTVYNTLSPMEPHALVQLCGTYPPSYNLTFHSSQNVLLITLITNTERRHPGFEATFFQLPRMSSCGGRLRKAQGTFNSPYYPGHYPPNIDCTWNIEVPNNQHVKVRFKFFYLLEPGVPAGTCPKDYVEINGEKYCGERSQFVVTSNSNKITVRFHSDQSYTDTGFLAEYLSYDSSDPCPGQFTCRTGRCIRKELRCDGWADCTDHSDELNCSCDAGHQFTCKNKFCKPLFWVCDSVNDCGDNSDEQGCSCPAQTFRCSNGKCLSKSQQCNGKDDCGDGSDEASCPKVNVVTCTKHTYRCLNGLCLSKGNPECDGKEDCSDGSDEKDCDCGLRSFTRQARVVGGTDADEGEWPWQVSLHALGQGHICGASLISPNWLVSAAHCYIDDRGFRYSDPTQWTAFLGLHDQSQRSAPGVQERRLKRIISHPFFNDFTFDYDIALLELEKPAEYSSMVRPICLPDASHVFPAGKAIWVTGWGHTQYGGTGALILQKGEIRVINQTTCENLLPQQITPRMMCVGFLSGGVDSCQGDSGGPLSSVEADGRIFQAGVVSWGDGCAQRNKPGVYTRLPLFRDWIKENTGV

Prothrombin = Prothrombin (Homo sapiens, UniProt P00734); test: Inhibition of human recombinant C-terminal 10-His-tagged thrombin (M1 to E622 residues) expressed in mouse NS0 cells using BOC-VPR-AMC as substrate incubated for 40 mins by FLINT assay
Neutrophil elastase = target: T6, Neutrophil elastase (Homo sapiens, UniProt P08246); test: Inhibition of human neutrophil elastase using MeOSuc-AAPV-AMC as substrate incubated for 40 mins by FLINT assay
T6 sequence (P08246 whole entry): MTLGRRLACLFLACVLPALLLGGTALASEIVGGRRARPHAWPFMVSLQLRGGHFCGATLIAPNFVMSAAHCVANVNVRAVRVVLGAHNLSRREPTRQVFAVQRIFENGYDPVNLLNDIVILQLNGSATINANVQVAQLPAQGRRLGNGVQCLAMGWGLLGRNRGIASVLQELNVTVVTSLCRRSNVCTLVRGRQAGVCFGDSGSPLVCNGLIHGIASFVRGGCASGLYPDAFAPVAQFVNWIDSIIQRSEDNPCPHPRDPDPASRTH

[6] = target: Urokinase-type plasminogen activator (Homo sapiens, UniProt P00749); test: Inhibition of recombinant human C-terminal 10-His-tagged urokinase (M1 to L431 residues) expressed in mouse NS0 cells using Z-GGR-AMC as substrate incubated for 40 mins by FLINT assay
Kallikrein-5 [7] = target: T1, Kallikrein-5; test: Inhibition of human recombinant 6His-Q-FLAG-tagged KLK5 expressed in baculovirus infected Sf9 insect cells using (Tos-Gly-Pro-Arg)2[R110].2TFA as substrate measured at 30 secs interval for 5 mins using 1 x 10'10M enzyme by FLINT assay
Homo sapiens = species on record: Homo sapiens; test: Selectivity ratio of IC50 for human C-terminal 6-His-tagged KLKB1 (G20 to A638 residues) expressed in mouse NS0 cells to IC50 for human recombinant 6His-Q-FLAG-tagged KLK5 expressed in baculovirus infected Sf9 insect cells

Structure (SMILES) | IC50 (Kallikrein-5 [1]) [µM] | IC50 (Kallikrein-1 [2]) [µM] | pKa [3] | inhibition (Kallikrein-1 [4]) [%] | IC50 (Coagulation factor X) [µM] | IC50 (Plasma kallikrein) [µM] | IC50 (Kallikrein-7) [µM] | IC50 (Kallikrein-8) [µM] | IC50 (Kallikrein-14) [µM] | IC50 [5] [µM] | IC50 (Prothrombin) [µM] | IC50 (Neutrophil elastase) [µM] | IC50 [6] [µM] | IC50 (Kallikrein-5 [7]) [µM] | Ratio IC50 (Homo sapiens)
N=C(N)c1cccc(COc2ccc3c(c2)B(O)OC3)c1 | 12.6 | 158 | – | – | – | – | – | – | – | – | – | – | – | – | –
N=C(N)c1ccc(COc2ccc3c(c2)B(O)OC3)cc1 | 39.8 | 39.8 | – | – | – | – | – | – | – | – | – | – | – | – | –
N=C(N)c1ccc(OCc2ccc3c(c2)B(O)OC3)cc1 | 6.31 | 10 | – | – | – | – | – | – | – | – | – | – | – | – | –
N=C(N)c1ccc(C2CCCB(O)O2)cc1 (racemic) | 39.8 | 63.1 | – | – | – | – | – | – | – | – | – | – | – | – | –
N=C(N)c1ccc(NCC2Cc3ccccc3B(O)O2)cc1 (racemic) | 1.58 | > 10 | – | 35 | – | – | – | – | – | – | – | – | – | – | –
N=C(N)c1ccc(C2Cc3ccccc3B(O)O2)cc1OCc1cccc(Cl)c1 (racemic) | 0.00794 | 1.58 | – | – | 2 | 0.00501 | 39.8 | 0.1 | 0.251 | 0.0126 | 0.398 | 15.8 | 0.0631 | 0.00501 | 10
N=C(N)c1ccc(COc2cccc3c2B(O)OC3)cc1 | 31.6 | 501 | – | – | – | – | – | – | – | – | – | – | – | – | –
N=C(N)c1ccc(CNc2cccc3c2B(O)OC3)cc1 | 200 | 7.94 | – | – | – | – | – | – | – | – | – | – | – | – | –

Now from value to molecule, other results behind:

IC50 (Kallikrein-5 [1]) [µM] | IC50 (Kallikrein-1 [2]) [µM] | pKa [3] | inhibition (Kallikrein-1 [4]) [%] | IC50 (Coagulation factor X) [µM] | IC50 (Plasma kallikrein) [µM] | IC50 (Kallikrein-7) [µM] | IC50 (Kallikrein-8) [µM] | IC50 (Kallikrein-14) [µM] | IC50 [5] [µM] | IC50 (Prothrombin) [µM] | IC50 (Neutrophil elastase) [µM] | IC50 [6] [µM] | IC50 (Kallikrein-5 [7]) [µM] | Structure (SMILES) | Ratio IC50 (Homo sapiens)
0.0398 | > 10 | 4.71 | 13 | 79.4 | 1.26 | > 100 | 12.6 | 39.8 | 25.1 | 31.6 | > 100 | > 100 | 0.0251 | COc1ccc2c(c1)C(Cc1ccc(C(=N)N)c(OCc3cccnc3)c1)OB2O (racemic) | 10
0.00631 | 3.98 | 4.66 | – | 63.1 | 0.0794 | > 100 | 0.316 | 0.316 | 10 | 10 | 31.6 | > 100 | 0.00794 | N=C(N)c1ccc(C2Cc3ccc(F)cc3B(O)O2)cc1OCc1cccnc1 (racemic) | 10
398 | 79.4 | – | – | – | – | – | – | – | – | – | – | – | – | N=C(N)c1ccc(C2OB(O)c3ccccc32)cc1 (racemic) | –
– | 0.398 | 4.54 | – | 1.58 | 0.01 | 39.8 | 0.0251 | 0.126 | 2 | 3.98 | > 100 | 12.6 | 0.000501 | N=C(N)c1ccc(C2Cc3ccc(C(F)(F)F)cc3B(O)O2)cc1OCc1cccnc1 (racemic) | –
0.01 | 0.631 | – | – | 10 | 0.0501 | 39.8 | 0.251 | 1.58 | 7.94 | 3.16 | 6.31 | 50.1 | 0.00794 | N=C(N)c1ccc(C2Cc3ccccc3B(O)O2)cc1OCc1ccccc1Cl (racemic) | 10
6.31 | 158 | – | – | – | – | – | – | – | – | – | – | – | – | N=C(N)c1ccc(COc2ccc3c(c2)COB3O)cc1 | –
0.0126 | 0.316 to 3.98 | 4.77 | – | 5.01 | 0.794 | > 100 | 7.94 | 12.6 | 63.1 | 2 | 1.58 | 79.4 | 0.00158 | N=C(N)c1ccc(CC2OB(O)c3cc(F)ccc32)cc1OCc1cccnc1 (racemic) | 10
0.0251 | > 10 | – | 27 | 50.1 | 0.0794 | > 100 | 1.58 | 0.398 | 1.26 | 3.16 | 0.794 | 5.01 | 0.0251 | Cc1cccc2c1B(O)OC(c1ccc(C(=N)N)c(OCc3cccnc3)c1)C2 (racemic) | 10
3.98 | 0.501 | – | – | – | – | – | – | – | – | – | – | – | – | N=C(N)c1cccc(C2Cc3ccccc3B(O)O2)c1 (racemic) | –
50.1 | 25.1 | – | – | – | – | – | – | – | – | – | – | – | – | N=C(N)c1ccc(Oc2ccc3c(c2)B(O)OC3)cc1 | –
– | 3.98 to 6.31 | 4.26 | – | 5.01 | 0.2 | > 100 | 0.251 | 0.2 | 15.8 | 2 | 1.26 | 79.4 | 0.00126 | N=C(N)c1ccc(C2Cc3cc(Cl)c(F)cc3B(O)O2)cc1OCc1cccnc1 (racemic) | –
